Tests used:
[1] = Drug metabolism in sandwich-cultured human hepatocytes treated with 10 uM DB868 after 4 hrs of incubation by HPLC-MS/MS analysis; assay type: ADME, cell-based, Hepatocyte
Summary of the method: (§1)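 Sandwich-cultured hepatocytes were used on day 5 (human) or day 4 (rat) and rinsed with warm phenol-red-free DMEM. They were then exposed to 10 µM DB868 (0.1–0.2% DMSO) at 37°C. Medium and methanol/water cell lysates were collected at 0.5, 2, 4 and 24 h. Analytes were quantified by HPLC/MS/MS with deuterated internal standards; protein by Bradford. Replicates: 6 (human) or 4 (rat).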

[2] = Drug metabolism in sandwich-cultured human hepatocytes treated with 10 uM DB868 after 24 hrs of incubation by HPLC-MS/MS analysis; assay type: ADME, cell-based, Hepatocyte; summary of the method: as §1
Liver microsome [3] = assay: Prodrug conversion in rat liver microsomes assessed as elution time treated with 10 uM DB868 after 180 mins incubation by HPLC-UV chromatography; assay type: ADME; settings: 3 h
Summary of the method: (§2)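 HLM or RLM (0.5 mg/mL) were incubated in triplicate in 100 mM phosphate pH 7.4 with 10 mM MgCl2 and an NADPH-regenerating system (1 mM NADP+, glucose 6-phosphate, G6PDH). DB868 was 10 µM. Sampled up to 180 min. Prodrug and metabolites were measured by HPLC-UV at 359 nm and expressed relative to initial prodrug; DB829 LLOQ 50 nM.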

Cytochrome P450 1A2 [4] = target: T1, Cytochrome P450 1A2 (Homo sapiens, UniProt P05177); assay: Activity at human recombinant CYP1A2-mediated drug metabolism treated with 5 uM DB868 after 180 mins incubation by HPLC-UV chromatography; assay type: ADME; settings: recombinant enzyme, 15 min, in the assay text read “15 mins” for “180 mins”
T1 sequence (P05177 whole entry): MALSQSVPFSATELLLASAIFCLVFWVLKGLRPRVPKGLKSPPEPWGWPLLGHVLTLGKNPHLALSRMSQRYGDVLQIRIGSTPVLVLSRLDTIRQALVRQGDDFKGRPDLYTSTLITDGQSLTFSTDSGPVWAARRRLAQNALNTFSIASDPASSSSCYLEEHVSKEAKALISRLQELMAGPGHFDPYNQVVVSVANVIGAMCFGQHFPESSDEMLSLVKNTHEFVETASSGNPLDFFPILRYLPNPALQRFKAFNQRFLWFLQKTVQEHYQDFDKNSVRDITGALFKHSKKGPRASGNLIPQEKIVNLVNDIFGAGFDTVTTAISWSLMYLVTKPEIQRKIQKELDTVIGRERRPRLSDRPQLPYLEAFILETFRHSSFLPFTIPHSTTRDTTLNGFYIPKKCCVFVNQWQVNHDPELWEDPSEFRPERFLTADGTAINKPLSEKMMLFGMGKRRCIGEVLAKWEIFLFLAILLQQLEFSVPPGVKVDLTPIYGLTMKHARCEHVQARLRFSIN
Summary of the method: (§3)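 Insect-cell-expressed human or rat P450 (with NADPH-P450 reductase, some also with cytochrome b5) at 0.1 pmol/µL in 100 mM potassium phosphate pH 7.4 with 10 mM MgCl2. DB868 (for M1) or M1 (for M2) was added at 5 µM (0.5% DMSO) and started with 2 mM NADPH. Stopped after 15 min with ice-cold acetonitrile, then HPLC-UV. Duplicate incubations.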

Cytochrome P450 1A2 [5] = target: T2, Cytochrome P450 1A2 (Rattus norvegicus, UniProt P04799); assay: Drug metabolism in rat recombinant CYP1A2 treated with at 5 uM DB868 after 180 mins incubation by HPLC-UV chromatography; assay type: ADME; settings: recombinant enzyme, 15 min, in the assay text read “15 mins” for “180 mins”; summary of the method: as §3
T2 sequence (P04799 whole entry): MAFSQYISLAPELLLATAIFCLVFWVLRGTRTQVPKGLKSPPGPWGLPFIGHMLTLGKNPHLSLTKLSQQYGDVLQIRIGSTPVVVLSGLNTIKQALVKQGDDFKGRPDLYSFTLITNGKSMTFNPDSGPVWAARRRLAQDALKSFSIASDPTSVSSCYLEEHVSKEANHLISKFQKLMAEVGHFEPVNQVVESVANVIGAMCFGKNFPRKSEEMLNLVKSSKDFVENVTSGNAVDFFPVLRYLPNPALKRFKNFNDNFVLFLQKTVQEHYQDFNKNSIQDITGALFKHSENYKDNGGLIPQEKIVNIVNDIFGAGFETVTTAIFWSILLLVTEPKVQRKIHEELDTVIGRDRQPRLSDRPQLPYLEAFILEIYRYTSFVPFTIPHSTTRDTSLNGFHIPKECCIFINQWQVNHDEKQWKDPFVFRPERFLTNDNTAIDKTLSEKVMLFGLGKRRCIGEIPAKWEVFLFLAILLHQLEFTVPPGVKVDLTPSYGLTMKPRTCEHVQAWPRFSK

Liver microsome [6] = assay: Prodrug conversion in human liver microsomes assessed as elution time treated with 10 uM DB868 after 180 mins incubation by HPLC-UV chromatography; assay type: ADME; settings: 3 h; summary of the method: as §2
Cytochrome P450 4F1 = target: T3, Cytochrome P450 4F1 (Rattus norvegicus, UniProt P33274); assay: Drug metabolism in rat recombinant […] treated with at 5 uM DB868 after 180 mins incubation by HPLC-UV chromatography; assay type: ADME; settings: recombinant enzyme, 3 h
T3 sequence (P33274 whole entry): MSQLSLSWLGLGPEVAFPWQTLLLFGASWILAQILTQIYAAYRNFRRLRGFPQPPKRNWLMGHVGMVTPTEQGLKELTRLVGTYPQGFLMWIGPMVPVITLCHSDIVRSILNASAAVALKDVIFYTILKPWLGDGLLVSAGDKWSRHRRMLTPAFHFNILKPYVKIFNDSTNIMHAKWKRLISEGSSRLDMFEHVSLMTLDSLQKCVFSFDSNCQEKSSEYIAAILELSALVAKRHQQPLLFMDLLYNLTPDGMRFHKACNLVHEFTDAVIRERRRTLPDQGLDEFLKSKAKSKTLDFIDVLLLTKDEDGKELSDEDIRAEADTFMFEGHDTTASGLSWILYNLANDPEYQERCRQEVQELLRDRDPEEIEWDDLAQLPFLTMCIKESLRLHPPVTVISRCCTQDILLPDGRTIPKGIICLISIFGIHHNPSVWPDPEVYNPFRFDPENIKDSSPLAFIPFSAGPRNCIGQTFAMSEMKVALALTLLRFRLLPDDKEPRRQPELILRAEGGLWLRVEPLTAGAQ

[7] = Drug metabolism in sandwich-cultured rat hepatocytes treated with 10 uM DB868 after 4 hrs of incubation by HPLC-MS/MS analysis; assay type: ADME, cell-based, Hepatocyte; summary of the method: as §1
Liver microsome [8] = assay: Drug metabolism in human liver microsomes assessed as (3Z,3'Z)-6,6'-(furan-2,5-diyl)bis(N'-hydroxynicotinimidamide) formation measured per mg of protein by HPLC-MS/MS analysis; assay type: ADME
Summary of the method: (§4)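 M2 formation kinetics: HLM (0.5 mg/mL) with M1 at 0.1–25 µM in phosphate pH 7.4 with MgCl2, started with 2 mM NADPH. Run 5 min in triplicate under initial-rate conditions. Quantified by HPLC/MS/MS and fitted to the Hill equation (S50, Vmax, n).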

Liver microsome [9] = assay: Drug metabolism in human liver microsomes assessed as (3Z,3'Z)-6,6'-(furan-2,5-diyl)bis(N'-hydroxynicotinimidamide) formation measured by HPLC-MS/MS analysis; assay type: ADME; summary of the method: as §4
Cytochrome P450 4F2 = target: T4, Cytochrome P450 4F2 (Homo sapiens, UniProt P78329); assay: Activity at human recombinant CYP4F2-mediated drug metabolism treated with 5 uM DB868 […] by HPLC-UV chromatography; assay type: ADME; settings: recombinant enzyme, 3 h
T4 sequence (P78329 whole entry): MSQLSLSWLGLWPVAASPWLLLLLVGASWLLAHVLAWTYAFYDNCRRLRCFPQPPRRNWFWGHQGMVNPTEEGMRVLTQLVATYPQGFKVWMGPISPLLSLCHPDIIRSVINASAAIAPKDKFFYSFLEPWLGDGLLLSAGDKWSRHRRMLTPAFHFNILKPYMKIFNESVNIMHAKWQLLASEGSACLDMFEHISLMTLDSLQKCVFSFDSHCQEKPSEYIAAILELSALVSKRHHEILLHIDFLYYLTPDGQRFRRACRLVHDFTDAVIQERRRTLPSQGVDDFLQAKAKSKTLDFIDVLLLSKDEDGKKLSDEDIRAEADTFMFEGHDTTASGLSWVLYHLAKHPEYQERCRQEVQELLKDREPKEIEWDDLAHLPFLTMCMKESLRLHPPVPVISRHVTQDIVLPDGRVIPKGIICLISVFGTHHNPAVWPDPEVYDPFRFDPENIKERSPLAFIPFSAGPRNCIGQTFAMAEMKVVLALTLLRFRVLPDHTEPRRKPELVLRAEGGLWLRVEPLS

Cytochrome P450 3A4 [10] = target: T5, Cytochrome P450 3A4 (Homo sapiens, UniProt P08684); assay: Activity at human recombinant CYP3A4-mediated drug metabolism treated with 5 uM DB868 after 180 mins incubation by HPLC-UV chromatography; assay type: ADME; settings: recombinant enzyme, 15 min, in the assay text read “15 mins” for “180 mins”; summary of the method: as §3
Cytochrome P450 3A4 [11] = target: T5, Cytochrome P450 3A4; assay: Drug metabolism in human recombinant CYP3A4 treated with at 5 uM DB868 after 15 mins incubation by HPLC-UV chromatography; settings: recombinant enzyme
[12] = Drug metabolism in sandwich-cultured rat hepatocytes treated with 10 uM DB868 after 24 hrs of incubation by HPLC-MS/MS analysis; assay type: ADME, cell-based, Hepatocyte; summary of the method: as §1
Liver microsome [13] = assay: Prodrug conversion in rat liver microsomes treated with 10 uM DB868 after 180 mins incubation by HPLC-UV chromatography; assay type: ADME; settings: 3 h; summary of the method: as §2
Liver microsome [14] = assay: Drug level in human liver microsomes treated with 10 uM DB868 prodrug after 180 mins incubation by HPLC-UV chromatography relative to initial prodrug concentration; assay type: ADME; settings: 3 h; summary of the method: as §2
[15] = Ratio of drug metabolism in sandwich-cultured human hepatocytes to drug metabolism in sandwich-cultured rat hepatocytes treated with 10 uM DB868 after 24 hrs of incubation by HPLC-MS/MS analysis

T5 sequence (P08684 whole entry): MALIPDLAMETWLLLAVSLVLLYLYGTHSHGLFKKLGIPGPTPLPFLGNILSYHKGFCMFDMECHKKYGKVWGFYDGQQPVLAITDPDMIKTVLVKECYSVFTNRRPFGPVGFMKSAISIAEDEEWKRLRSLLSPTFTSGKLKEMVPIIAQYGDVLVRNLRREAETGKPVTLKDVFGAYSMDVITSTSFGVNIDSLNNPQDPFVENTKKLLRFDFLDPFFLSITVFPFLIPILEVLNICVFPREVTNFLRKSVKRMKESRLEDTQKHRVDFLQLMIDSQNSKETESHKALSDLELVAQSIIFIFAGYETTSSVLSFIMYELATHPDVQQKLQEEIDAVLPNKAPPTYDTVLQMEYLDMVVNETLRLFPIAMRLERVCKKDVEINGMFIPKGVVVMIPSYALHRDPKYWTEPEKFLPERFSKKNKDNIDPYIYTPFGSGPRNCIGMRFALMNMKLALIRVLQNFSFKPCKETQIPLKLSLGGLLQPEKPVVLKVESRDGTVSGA

Compound	Drug metabolism [1]	Drug metabolism [2]	Retention_time (Liver microsome [3]) [min]	Drug metabolism (Cytochrome P450 1A2 [4])	Drug metabolism (Cytochrome P450 1A2 [5])	Retention_time (Liver microsome [6]) [min]	Drug metabolism (Cytochrome P450 4F1)	Drug metabolism [7]	Vmax (Liver microsome [8]) [pmol/min]	S50 (Liver microsome [9]) [µM]	Drug metabolism (Cytochrome P450 4F2)	Drug metabolism (Cytochrome P450 3A4 [10])	Drug metabolism (Cytochrome P450 3A4 [11])	Drug metabolism [12]	Drug metabolism (Liver microsome [13])	Drug metabolism (Liver microsome [14])	Ratio [15]
N=C(NO)c1ccc(-c2ccc(-c3ccc(C(=N)NO)cn3)o2)nc1	metabolite_detected	metabolite_detected	10.5	metabolite_detected	metabolite_detected	10.5											
CO/N=C(/N)c1ccc(-c2ccc(-c3ccc(/C(N)=N/O)cn3)o2)nc1	metabolite_detected		14.5	metabolite_detected	metabolite_detected	14.5	metabolite_detected	metabolite_detected	180	18	metabolite_detected	metabolite_detected	metabolite_detected				
Cl.N=C(N)c1ccc(-c2ccc(-c3ccc(C(=N)N)cn3)o2)nc1		metabolite_detected				5.8								metabolite_detected	metabolite_not_detected	metabolite_detected	7800
CO/N=C(\N)c1ccc(-c2ccc(-c3ccc(C(=N)N)cn3)o2)nc1	metabolite_detected	metabolite_detected	12.3			12.3		metabolite_detected						metabolite_detected			
N=C(N)c1ccc(-c2ccc(-c3ccc(/C(N)=N/O)cn3)o2)nc1			8.3			8.3											

— ChEMBL document CHEMBL3525966, “Compartmental and enzyme kinetic modeling to elucidate the biotransformation pathway of a centrally acting antitrypanosomal prodrug” (Drug Metab Dispos, 2013)
